ChEMBL document CHEMBL1150379, “Synthesis and antiproliferative activity of imidazole and imidazoline analogs for melanoma” (Bioorg Med Chem Lett, 2008)

Legend:
A-375 = test: Antiproliferative activity against human A375 cells after 48 hrs by SRB assay; assay type: functional, cell-based; details: A-375, 48 h
How it was run: (§1)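 Cells seeded in round-bottom 96-well plates and exposed to a wide range of concentrations for 48 h. Fixed with 10% trichloroacetic acid, washed five times with water, air-dried overnight, then stained with sulforhodamine B. Total protein read at 560 nm. IC50 is the concentration inhibiting growth by 50% relative to DMSO-treated controls, obtained by nonlinear regression.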

[1] = Antiproliferative activity against mouse B16-F1 cells after 48 hrs by SRB assay; assay type: functional, cell-based; details: B16-F1, 48 h; how it was run: as §1
[2] = Antiproliferative activity against fibroblast cells after 48 hrs by SRB assay; assay type: cell-based; how it was run: as §1

CCCCCCCCCCCCCCNC(=O)[C@@H]1CNC(c2ccccc2)=N1
IC50 (A-375): 7.1 µM | IC50 [1]: 7.2 µM | IC50 [2]: 17.3 µM

CCCCCCCCCCCCCCCCCCNC(=O)c1c[nH]c(-c2ccccc2)n1
IC50 (A-375): 20.7 µM | IC50 [1]: > 30 µM | IC50 [2]: 47.4 µM

CCCCCCCCC/C=C/CCCCCCCNC(=O)c1c[nH]c(-c2ccccc2)n1
IC50 (A-375): 16.1 µM | IC50 [1]: 31.6 µM | IC50 [2]: 23.9 µM

COc1cc(C2=N[C@H](C(=O)N(C)OC)CN2)cc(OC)c1OC
IC50 (A-375): > 20 µM | IC50 [1]: > 20 µM | IC50 [2]: > 20 µM

CCCCCCCCCCCCNC(=O)c1c[nH]c(-c2ccccc2)n1
IC50 (A-375): > 30 µM | IC50 [1]: 30 µM

CCCCCCCCCCCCCCCCNC(=O)[C@@H]1CNC(c2cc(OC)c(OC)c(OC)c2)=N1
IC50 (A-375): 4.1 µM | IC50 [1]: 3.8 µM | IC50 [2]: 13.3 µM

O=C(Nc1ccc(Br)cc1)c1c[nH]c(-c2ccccc2)n1
IC50 (A-375): > 30 µM | IC50 [1]: > 30 µM

CCCCCCCCCCCCCCCCNC(=O)[C@@H]1CNC(c2ccccc2)=N1
IC50 (A-375): 10.5 µM | IC50 [1]: 5.7 µM | IC50 [2]: 59.6 µM

CCCCCCCCCCCCCCCCNC(=O)[C@@H]1CNC(c2ccc(NC(C)=O)cc2)=N1
IC50 (A-375): 4.6 µM | IC50 [1]: 2.4 µM | IC50 [2]: 14.8 µM

CCCCCCCCCCCCCCCCNC(=O)[C@@H]1CNC(Cc2cc(OC)c(OC)c(OC)c2)=N1
IC50 (A-375): 3.9 µM | IC50 [1]: 4 µM | IC50 [2]: 15.8 µM

CCCCCCCCCCCCCCCCNC(=O)[C@@H]1CSC(Cc2ccc(NC(C)=O)cc2)N1 (stereo partly specified)
IC50 (A-375): 191 µM | IC50 [1]: 171 µM | IC50 [2]: > 100 µM

CC(=O)Nc1ccc(CC2N[C@H](C(=O)Nc3ccc4c(c3)Cc3ccccc3-4)CS2)cc1 (stereo partly specified)
IC50 (A-375): 6.1 µM | IC50 [1]: 4 µM | IC50 [2]: 15.3 µM

CCCCCCCCCCCCCCCCNC(=O)[C@H]1CC[C@@H](c2ccccc2)N1
IC50 (A-375): 13.7 µM | IC50 [1]: 11.5 µM | IC50 [2]: 46.6 µM

CCCCCCCCCCCCCCCCNC(=O)[C@@H]1CSC(Cc2ccccc2)N1 (stereo partly specified)
IC50 (A-375): 8.1 µM | IC50 [1]: 6.5 µM | IC50 [2]: 15.3 µM

CCCCCCCCCCCCCCCCCCNC(=O)[C@@H]1CNC(c2ccccc2)=N1
IC50 (A-375): 54.3 µM | IC50 [1]: 50.5 µM | IC50 [2]: 111 µM

CCCCCCCCC/C=C/CCCCCCCNC(=O)[C@@H]1CNC(c2ccccc2)=N1
IC50 (A-375): 8.3 µM | IC50 [1]: 12 µM | IC50 [2]: 24.6 µM

CCCCCCCCC/C=C/CCCCCCCNC(=O)[C@@H]1CSC(Cc2ccccc2)N1 (stereo partly specified)
IC50 (A-375): 10.3 µM | IC50 [1]: 11.6 µM | IC50 [2]: 15.5 µM

O=C(Nc1ccc2c(c1)Cc1ccccc1-2)[C@@H]1CSC(Cc2ccccc2)N1 (stereo partly specified)
IC50 (A-375): 174 µM | IC50 [1]: 118 µM | IC50 [2]: > 100 µM

CCCCCCCCCCCCCCNC(=O)c1c[nH]c(-c2ccccc2)n1
IC50 (A-375): 18.7 µM | IC50 [1]: 38.2 µM | IC50 [2]: 42.7 µM

CCCCCCCCCCCCCCCCNC(=O)c1c[nH]c(-c2ccccc2)n1
IC50 (A-375): 16.5 µM | IC50 [1]: 39.7 µM | IC50 [2]: 27.9 µM

CCCCCCCCCCNC(=O)c1c[nH]c(-c2ccccc2)n1
IC50 (A-375): > 30 µM | IC50 [1]: > 30 µM

CCCCCCCCCCCCCCCCNC(=O)[C@@H]1CSC(C(C)c2ccccc2)N1 (stereo partly specified)
IC50 (A-375): 13.1 µM | IC50 [1]: 12.2 µM | IC50 [2]: 55.7 µM

CCCCCCCCC/C=C/CCCCCCCNC(=O)[C@@H]1CSC(C(C)c2ccccc2)N1 (stereo partly specified)
IC50 (A-375): 21.2 µM | IC50 [1]: 16.5 µM | IC50 [2]: 237 µM

CN(C)/N=N/c1[nH]cnc1C(N)=O [DACARBAZINE]
IC50 (A-375): > 100 µM | IC50 [1]: > 100 µM

CNC(=O)c1cc(Oc2ccc(NC(=O)Nc3ccc(Cl)c(C(F)(F)F)c3)cc2)ccn1 [SORAFENIB]
IC50 (A-375): 5.4 µM | IC50 [1]: 4.9 µM | IC50 [2]: 15.1 µM
